Screening results deposited in PubChem by Sanford-Burnham Center for Chemical Genomics.
bIAP activator – intestinal alkaline phosphatase (bovine) activation; activation factor at 20 µM; purified bovine IAP, CDP-star luminescence, 30 min; hits give high values; fold of DMSO-control signal, blank-subtracted; 200,000 tested, 0.17% active; AID 1016;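 active means activation factor of 2 or more at 20 µM, a signal rise over negative controls twice the positive control's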
hIAP block – blocks human intestinal alkaline phosphatase. P09923. purified IAP, CDP-Star luminescence, 30 min. inhibition, % at 10 µM. 330,000 tested, 0.12% active. AID 2544;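 active means inhibition reaching a set limit with compound at 10 µM in the primary screen, cut at about 35% in these data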;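 further: plate controls were DMSO wells with enzyme for no effect and no-enzyme buffer wells for full effect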
Target sequence (P09923 whole entry, looked up): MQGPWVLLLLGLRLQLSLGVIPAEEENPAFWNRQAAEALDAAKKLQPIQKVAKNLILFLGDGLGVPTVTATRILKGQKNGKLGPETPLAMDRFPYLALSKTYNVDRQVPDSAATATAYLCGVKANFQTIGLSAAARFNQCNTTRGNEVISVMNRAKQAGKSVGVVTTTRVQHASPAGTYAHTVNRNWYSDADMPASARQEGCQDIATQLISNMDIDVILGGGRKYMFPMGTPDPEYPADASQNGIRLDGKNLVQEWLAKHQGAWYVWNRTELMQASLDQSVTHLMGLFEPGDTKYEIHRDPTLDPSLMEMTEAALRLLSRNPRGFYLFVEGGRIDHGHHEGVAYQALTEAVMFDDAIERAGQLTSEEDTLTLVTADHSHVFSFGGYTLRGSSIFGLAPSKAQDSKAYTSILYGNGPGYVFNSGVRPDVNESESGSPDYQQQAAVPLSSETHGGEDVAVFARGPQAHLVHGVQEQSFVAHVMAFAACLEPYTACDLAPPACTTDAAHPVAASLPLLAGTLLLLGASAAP
mIAP inh – blocks mouse intestinal alkaline phosphatase; 330,000 tested, 0.2% active; inhibition, % at 10 µM; purified mouse IAP, CDP-Star luminescence, 30 min;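 active means inhibition of at least 40% at 10 µM in the primary screen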;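 further: plate controls were DMSO with enzyme for no effect and no enzyme wells for full effect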
bIAP inh – blocks bovine intestinal alkaline phosphatase activity; purified bovine IAP, CDP-star luminescence, 30 min; 190,000 tested, under 10 active; inhibition, % at 20 µM; AID 1019;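 active means over 50% inhibition of intestinal alkaline phosphatase at 20 µM in the single-dose screen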
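System: purified bovine intestinal alkaline phosphatase (IAP) enzyme; Input: IAP diluted 1/65,000,000 in the well; Measured by: CDP-star luminescence signal; Compound dosing: 20 µM single dose; Incubation: 30 min reaction at room temperature.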
hIAP activ – human IAP activation; P09923; purified human IAP, CDP-Star luminescence, 30 min; hits give high values; 1 = vehicle-only enzyme, 0 = enzyme-free background; activation factor at 10 µM; 330,000 tested, 0.16% active; AID 2524;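 active means activation factor of the enzyme at least 2-fold when tested at 20 µM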
mIAP activ – increases mouse intestinal alkaline phosphatase activity | AID 2805 | 330,000 tested, 0.24% active | activation factor at 10 µM | muIAP, CDP-Star luminescence, 30 min; hits give high values; 1 = vehicle-only enzyme signal, 0 = enzyme-free wells;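 active means activation factor of at least 2 at 20 µM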
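Assay system: mouse IAP enzyme; Reagent: CDP-Star chemiluminescent phosphatase substrate; Compound: DMSO-dissolved test compounds; Incubation: 30 min, room temperature; Technique: luminescence from enzymatic CDP-Star hydrolysis; Controls: DMSO-only wells and no-enzyme negative control.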
hIAP act conf – human IAP activation confirmation | shares compounds with hIAP activ | purified IAP, CDP-Star luminescence, 30 min; hits give low values | activation (%Activity, negative = activation), % at 8.3 µM | 880 tested, 10% active;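 active means at least twofold enzyme activation in any of six single-dose repeats, which the averaged readout prints as negative percent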
* = called active by the depositor; nt = no result shown. Most compounds without a hit are left out; they make up all but 0.79% or so of the library.

SMILES	bIAP activator	hIAP block	mIAP inh	bIAP inh	hIAP activ	mIAP activ	hIAP act conf
COC(=O)c1ccccc1-c1c2ccc(=N)cc-2oc2cc(N)ccc12	nt	37.8*	-30.5	nt	0.622	1.3	34.6
CSc1nnc(-c2ccccc2)c(-c2ccccc2)n1	nt	-19.4	-4.7	nt	1.19	1.05	nt
CCc1ccccc1NC(=O)NC1CC2CCC(C1)N2Cc1cccs1 (configuration not stated)	1.2	-3.7	-22.5	-16.7	1.04	1.23	nt
Cc1cccc(NC(=O)c2cc(-c3cc(Cl)ccc3O)n[nH]2)c1	nt	-103.3	-17.9	nt	2.03*	1.18	-4.1
FC(F)(F)c1cccc(CNC(=S)Nc2ccccc2)c1	0.7	-7.8	-33.7	26.5	1.08	1.34	nt
Cn1ncc2c(NNC(=O)C3CCCCC3)ncnc21	1.3	-13.2	-5.6	-27.8	1.13	1.06	nt
O=C1c2ccccc2C(=O)C1c1ccc(O)cc1	0.9	-30.1	8.5	8.6	1.3	0.915	nt
CCCCOc1cccc(C2/C(=C(\O)c3ccc4c(c3)OCCO4)C(=O)C(=O)N2CCN2CCOCC2)c1 (configuration not stated)	nt	42.4*	-0.8	nt	0.576	1.01	-90.6*
Cc1ccc(NC(=S)NNC(=O)c2nnn(-c3ccccc3)c2C)cc1	1	-117.8	10.6	4.6	2.18*	0.894	24.2
OC1CCC(NC(=S)Nc2ccc(SC(F)F)cc2)CC1 (configuration not stated)	0.9	-6.8	-10.2	13.2	1.07	1.1	nt
CCC(NC(=S)NC1CCCCC1)c1ccc(C(C)C)cc1 (configuration not stated)	nt	-310.7	-467.0	nt	4.11*	5.67*	-24.1*
CS(=O)(=O)c1ccc(Cl)c(NC(=O)Cc2ccsc2)c1	nt	36.0*	-2.2	nt	0.64	1.02	5.4
COc1ccc(S(=O)(=O)N(C)C[C@H]2Oc3ccc(NC(=O)NC(C)C)cc3C(=O)N([C@H](C)CO)C[C@@H]2C)cc1	nt	-12.1	-43.2	nt	1.12	1.43	nt
O=C(CSc1nnc(NC(=O)c2ccc(S(=O)(=O)N3CCOCC3)cc2)s1)Nc1ccccc1C(F)(F)F	1.1	87.3*	-3.7	-12.9	0.127	1.04	0.3
CCOC(=O)c1c(C)[nH]c(C(=O)N/N=C\c2ccccc2O)c1C	1.2	nt	nt	-18.5	nt	nt	nt
CC(C)c1ccc(C(=O)NNC(=O)c2n[nH]c(=O)c3ccccc23)cc1	nt	-82.5	10.6	nt	1.82	0.894	nt
CC1CCCN(C(=O)C2CCN(S(=O)(=O)c3cccc4nsnc34)CC2)C1 (configuration not stated)	nt	48.9*	6.1	nt	0.511	0.939	-4.4
CCCCCCc1nc(C(N)=O)c2[nH]c(=O)n(-c3ccccc3F)c2n1	nt	-110.2	-8.7	nt	2.1*	1.09	-15.1
COC(=O)CCSCC(=O)N1N=C(c2ccc(Br)cc2)CC1c1cccc(OC)c1OC (configuration not stated)	1.1	-9.1	-4.6	-5.5	1.09	1.05	nt
CCn1nc(NS(=O)(=O)c2ccccc2)c2cc3ccc(C)cc3nc21	nt	38.6*	3.4	nt	0.614	0.966	-0.9
C=CCNC(=S)NNC(=O)c1ccc(OCCCC)cc1	0.9	-108.5	8.6	7.7	2.08*	0.914	2.4
Cc1ccccc1OCc1nc2c3cnn(C)c3ncn2n1	0.7	-13.3	-6.8	27.4	1.13	1.07	nt
CCOc1ccccc1CN1CCC(n2nccc2NC(=O)CCc2ccccc2)CC1	nt	-114.6	-35.9	nt	2.15*	1.36	26.6
CCOC(=O)c1c(-c2ccc(C)o2)csc1NC(=O)CN1CCCCC1	1.1	7.9	14.8	-6.3	0.921	0.852	nt
O=C(Nc1cccc(/C=C/c2ccccn2)c1)c1cc(Cl)ccn1	nt	15.3	3.6	nt	0.847	0.964	nt
SMILES	bIAP activator	hIAP block	mIAP inh	bIAP inh	hIAP activ	mIAP activ	hIAP act conf
CCN1/C(=C/c2ccc3cc(C)ccc3[n+]2CC)Sc2ccccc21	1.2	36.9*	34.4	-23.1	0.631	0.656	9.1
Cc1c(N2C(=O)/C(=C\c3ccccc3O)SC2=S)c(=O)n(-c2ccccc2)n1C	nt	13.2	14.4	nt	0.868	0.856	nt
CC(C)Oc1cccc(C(=O)Nc2ncn[nH]2)c1	nt	-123.8	3.5	nt	2.24*	0.965	5.1
O=C(CN1C(=O)C(=O)N(C2CCCC2)C1=O)Nc1ccccc1OC(F)F	nt	5.4	-5.3	nt	0.946	1.05	nt
Cc1c(C(=O)C(=O)N2CC=C(c3ccccc3)CC2)c2ccccc2n1C	1	-13.1	-7.0	3.3	1.13	1.07	nt
N#Cc1cc(Oc2ccc3ccccc3c2)c(-n2nnc3ccccc32)cc1C#N	0.7	13.3	2.8	25.3	0.867	0.972	nt
CN(C)S(=O)(=O)c1cccc(NC(=S)NNC(=O)c2cc3ccccc3cc2O)c1	nt	-164.7	10.0	nt	2.65*	0.9	72.3
CC(C)Oc1ccc(C(=O)Nc2ncn[nH]2)cc1	nt	-101.3	-8.5	nt	2.01*	1.08	-64.7*
C=CCN1C(=O)/C(=C\C=C2\N(C)c3ccccc3C2(C)C)SC1=S	0.9	45.6*	38.5	14.0	0.544	0.615	-267.3*
NC1=NCC(O)=C1c1nc2ccccc2[nH]1	1.7	-101.2	6.3	-66.5	2.01*	0.937	-54.8
CCC(=O)Nc1nnc(S(=O)(=O)N2c3ccccc3CC2C)s1 (configuration not stated)	nt	2.2	0.1	nt	0.978	0.999	nt
COc1ccccc1C(=O)NCC(=O)NCc1cc(=O)n(C)c(=O)n1C	nt	38.6*	5.5	nt	0.614	0.945	-5.2
NS(=O)(=O)c1ccc(CCNC(=O)CSc2nc3ccccc3c(=O)n2CC2CCCO2)cc1 (configuration not stated)	nt	-15.5	-4.2	nt	1.16	1.04	nt
COCc1cc(=O)[nH]c(Nc2nc3ccc(C)cc3o2)n1	1.2	-107.7	1.9	-23.0	2.08*	0.981	-21.9
COc1cc(/C=C/C(=O)OCC(=O)NC(=O)NC2CCCCC2)ccc1OC(F)F	nt	35.1*	4.6	nt	0.649	0.954	78.7
Cc1ccc(NC(=O)c2ccc3snnc3c2)cc1C	nt	-2.3	7.0	nt	1.02	0.93	nt
C[C@H](CO)N1C[C@H](C)[C@@H](CN(C)S(=O)(=O)c2ccccc2)Oc2ccc(NC(=O)C3CCCCC3)cc2C1=O	nt	-4.1	-24.3	nt	1.04	1.24	nt
Nc1nc(CN2CCN(Cc3ccc4c(c3)OCO4)CC2)nc(Nc2ccccc2)n1	1.1	-101.9	-1.3	-5.1	2.02*	1.01	-1.5
CCC(NC(=O)C1CCCC1)c1ccccc1 (configuration not stated)	nt	-10.3	0.4	nt	1.1	0.996	nt
COc1ccc(NC(=S)NCc2ccc3c(c2)OCO3)cc1	0.7	5.1	-5.5	26.6	0.949	1.05	nt
COc1ccc(-c2c(-c3cc(OC)cc(OC)c3)n(C)c3ccc(-c4cc(F)cc(OC)c4)cc23)cc1	nt	-10.0	-5.5	nt	1.1	1.05	nt
Cc1cc(C)cc(NC(=O)CC2Oc3ccc(C)cc3NC2=O)c1 (configuration not stated)	nt	-0.8	-9.0	nt	1.01	1.09	nt
CC(=O)NC(=S)Nc1ccc(NC(=S)NC(=O)/C=C/c2ccco2)cc1	nt	9.5	15.0	nt	0.905	0.85	nt
